The record followed here is ChEMBL document CHEMBL1146868, “Design, synthesis, and biophysical and biological evaluation of a series of pyrrolobenzodiazepine-poly(N-methylpyrrole) conjugates” (J Med Chem, 2006).

The test system of data set [1] is Panel NCI-60 (60 carcinoma cell lines). Description: Cytotoxicity against human NCI60 cell line […]. As to conditions: for CC50: read-out: LC50 (the source's name); call rule not given here. The data set is classed as functional. Background: Tetrazolium dyes change colour on reduction, which living cells bring about.
The subject of data set [2] is Nucleic Acid. Description: Inhibition of DNA transcription at 5 uM. The data set is classed as functional. The method in brief: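 In vitro transcription of a DNA template by a viral RNA polymerase. Read-out is the sites where transcription stops and the amount of full-length 266-nt transcript. Activity is expressed as 50% inhibition of full-length transcript synthesis.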

Data set [3] concerns MCF7. Description: Uptake in human MCF7 cells at 100 uM after 24 hrs. The following applies: mcf7, 24 h. The data set is classed as ADME, cell-based. The method in brief:
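MCF-7 cells were exposed to the conjugates for 24 h, at up to 100 µM. Cellular and nuclear uptake was assessed from intrinsic fluorescence.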

The subject of data set [4] is K562. Description: Cytotoxicity against human K562 cell line after 96 hrs by MTT assay. The format is functional. The following applies: K562, 96 h.
Data set [5] concerns MCF7. Description: Uptake in human MCF7 cells after <1 hr. The format is ADME, cell-based. As to conditions: mcf7, 1 h.

Broadly, the GI50 is the concentration at which growth is held to half of that of the control. One may read the TGI as the concentration giving total growth inhibition. Read a low TGI as more potent growth arrest. The term inhibition denotes the drop in the measured response relative to a control, in per cent.

For `COC(=O)c1cc(NC(=O)c2cc(NC(=O)c3cc(NC(=O)CCCOc4cc5c(cc4OC)C(=O)N4CCC[C@H]4C=N5)cn3C)cn2C)cn1C`, in data set [1], growth was halved (GI50) at 15 nM, total growth inhibition (TGI) required 32 nM and the CC50 amounted to 1070 nM. Besides, the inhibition in data set [2] amounted to 50%. Moreover, the Drug uptake entry in data set [3] is “Active”. Moreover, the GI50 in data set [4] came to 41 nM.
In the case of `COC(=O)c1cc(NC(=O)c2cc(NC(=O)CCCOc3cc4c(cc3OC)C(=O)N3CCC[C@H]3C=N4)cn2C)cn1C`, in data set [1], the GI50 was determined as 11 nM, total growth inhibition (TGI) required 120 nM and the CC50 was determined as 10000 nM. In data set [2], the inhibition came out at 50%. For the same compound, the Drug uptake result in data set [3] is reported as “Active”. This compound came in with a GI50 in data set [4] of 7.1 nM.
With `COC(=O)c1cc(NC(=O)c2cc(NC(=O)c3cc(NC(=O)c4cc(NC(=O)c5cc(NC(=O)CCCOc6cc7c(cc6OC)C(=O)N6CCC[C@H]6C=N7)cn5C)cn4C)cn3C)cn2C)cn1C`, in data set [1], the GI50 amounted to 9 nM, net growth stopped (TGI) at 29 nM and the CC50 came out at 1260 nM. In data set [2], the inhibition came out at 50%. Besides, the Drug uptake entry in data set [3] is given as “Active”. This compound had a GI50 in data set [4] of 83 nM.
`COC(=O)c1cc(NC(=O)CCCOc2cc3c(cc2OC)C(=O)N2CCC[C@H]2C=N3)cn1C`: in data set [1], the GI50 was 47 nM, total growth inhibition (TGI) required 323 nM and the CC50 amounted to 11500 nM. Further, the inhibition in data set [2] worked out at 50%. For the same compound, in data set [5], the Drug uptake result is given as “Active”. The compound further yielded a GI50 in data set [4] of 51 nM.
As for `COC(=O)CCCOc1cc2c(cc1OC)C(=O)N1CCC[C@H]1C=N2`, in data set [1], growth was halved (GI50) at 1740 nM, net growth stopped (TGI) at 11800 nM and the CC50 was 46800 nM. In data set [4], this compound gave a GI50 of 526 nM.
Turning to `COC(=O)c1cc(NC(=O)c2cc(NC(=O)c3cc(NC(=O)c4cc(NC(=O)CCCOc5cc6c(cc5OC)C(=O)N5CCC[C@H]5C=N6)cn4C)cn3C)cn2C)cn1C`, in data set [1], halving of growth (GI50) required 7 nM, the TGI was 18 nM and the CC50 stood at 1510 nM. Further, the inhibition in data set [2] turned out to be 50%. Further, the Drug uptake entry in data set [3] is “Active”. Besides, in data set [4], halving of growth (GI50) required 47 nM.
Take `C=C1C[C@H]2C=Nc3cc(OCCCOc4cc5c(cc4OC)C(=O)N4CC(=C)C[C@H]4C=N5)c(OC)cc3C(=O)N2C1` [SJG-136]: in data set [1], the GI50 came to 7.4 nM, total growth inhibition (TGI) required 87.1 nM and the CC50 worked out at 562 nM. In addition, halving of growth in data set [4] (GI50) required 3.8 nM.
The corresponding values for `COC(=O)c1cc(NC(=O)c2cc(NC(=O)c3cc(NC=O)cn3C)cn2C)cn1C` are 16600 nM, 44700 nM, 85100 nM and over 10000 nM.
The matching figures for `COC(=O)c1cc(NC(=O)c2cc(NC(=O)c3cc(NC(=O)CCCOc4cc5c(cc4OC)C(=O)N4CCC[C@H]4C(=O)N5)cn3C)cn2C)cn1C`: 49000 nM, over 50000 nM, over 50000 nM and over 10000 nM.
`COC(=O)c1cc(NC(=O)c2cc(NC(=O)c3cc(NC(=O)c4cc(NC(=O)c5cc(NC(=O)c6cc(NC(=O)CCCOc7cc8c(cc7OC)C(=O)N7CCC[C@H]7C=N8)cn6C)cn5C)cn4C)cn3C)cn2C)cn1C`: in data set [1], halving of growth (GI50) required 8 nM, total growth inhibition (TGI) required 54 nM and the CC50 worked out at 1900 nM. The inhibition in data set [2] stood at 50%. For the same compound, the Drug uptake result in data set [3] was “Active”. The same compound registered a GI50 in data set [4] of 30 nM.
With `COC(=O)c1cc(NC(=O)c2cc(NC(=O)c3cc(NC(=O)CCCN(C)C)cn3C)cn2C)cn1C`, in data set [1], the GI50 was 72400 nM, the TGI was over 100000 nM and the CC50 was over 100000 nM. The same compound yielded a GI50 in data set [4] of over 10000 nM.
Turning to `COC(=O)c1cc(NC(=O)c2cc(NC(=O)c3cc(NC(=O)CCOc4cc5c(cc4OC)C(=O)N4CCC[C@H]4C=N5)cn3C)cn2C)cn1C`, in data set [1], halving of growth (GI50) required 47 nM, the TGI was 1760 nM and the CC50 is 56200 nM. Further, the GI50 in data set [4] amounted to 346 nM.
